Active and inactive are the calls of the source. The calls are words filed in the database; no cut-off is given here.
What was measured:
[1] = Antioxidant activity assessed as peroxyl radical scavenging activity by electron paramagnetic resonance spectra analysis; type: functional
[2] = tested on: HBMEC; assay: Antiinflammatory activity in HBMEC cells assessed as inhibition of TGRL lipolysis-induced IL-8 gene expression by RT-PCR analysis relative to control; type: functional, cell-based; conditions: Homo sapiens
Method in brief: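 HBMEC (passage 6) were grown in serum-free or 10%-serum complete medium on attachment factor at 37°C in 5% CO2. Cells were pretreated 30 min with 200 µM compound, then exposed 3 h to TGRL (150 mg/dL) plus lipoprotein lipase (2 U/mL), preincubated together 30 min at 37°C. IL-8 mRNA was measured by SYBR Green qRT-PCR, normalized to GAPDH, comparative CT; N = 3.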

[3] = Antioxidant activity assessed as hydroxyl radical scavenging activity by electron paramagnetic resonance spectra analysis; type: functional; set-up: concentration or dose not given beside the values
Method in brief: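 For EPR, 9 µl of ROS mixture was combined immediately with 1 µl of compound from a 2 mM stock. About 5 µl was loaded into a sealed quartz capillary for measurement.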

[4] = Antioxidant activity assessed as hydroxyl radical scavenging activity at 0.2 to 10 uM; type: functional
Method in brief: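 Hydroxyl radical scavenging was measured with a commercial HORAC kit, per the manufacturer's protocol, at compound concentrations of 0.2, 1 and 10 µM. Read-out was fluorescence (ex 485 nm, em 530 nm) of a reporter that is inversely proportional to surviving radical. Distilled water served as control.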

[5] = Antioxidant activity assessed as peroxyl radical scavenging activity at 10 uM by fluorescence quenching assay; type: functional
Method in brief: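 Peroxyl radicals were assayed with a commercial ORAC kit, per the manufacturer's protocol, with compound at 10 µM. The read-out was quenching of indicator fluorescence (ex 480 nm, em 520 nm).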

[6] = tested on: HBMEC; assay: Antiinflammatory activity in HBMEC cells assessed as inhibition of TGRL lipolysis-induced ATF3 gene expression by RT-PCR analysis relative to control; type: functional, cell-based; conditions: Homo sapiens
Method in brief: (§1)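 Human brain microvascular endothelial cells (passage 6) grown at 37°C, 5% CO2; pre-treated 30 min with 200 µM compound, then 3 h with TGRL (150 mg/dL) plus lipoprotein lipase (2U/mL), pre-incubated together 30 min at 37°C. Total RNA reverse-transcribed; SYBR Green real-time PCR normalised to GAPDH, comparative CT method; N = 3.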

[7] = tested on: HBMEC; assay: Antiinflammatory activity in HBMEC cells assessed as inhibition of TGRL lipolysis-induced COX-2 gene expression by RT-PCR analysis relative to control; type: functional, cell-based; conditions: Homo sapiens; method in brief: as §1

SMILES	Activity [1] [%]	Activity [2]	Activity [3] [%]	Activity [4]	Activity [5]	fold change (FC) [6]	fold change (FC) [7]
CC1(C)C=C(CNc2ccc3c(c2)Cc2cc(Br)ccc2-3)CC(C)(C)N1O	80	Active	61	Active	Active	–	–
CN(CC1=CC(C)(C)N([O])C1(C)C)c1ccc2c(c1)Cc1cc(Br)ccc1-2	–	–	18	Active	Active	18.3	2.7
CC1(C)C(Br)=C(CNc2ccc3c(c2)Cc2cc(Br)ccc2-3)C(C)(C)N1[O]	–	inactive	10	Active	Active	–	–
CN(C)c1ccc2c(c1)Cc1cc(Br)ccc1-2	–	–	–	Active	Active	–	–
CN(CC1=CC(C)(C)NC1(C)C)c1ccc2c(c1)Cc1cc(Br)ccc1-2	100	inactive	18	Active	Active	–	–
CC1(C)CC(O)CC(C)(C)N1[O]	–	–	–	Active	Active	–	–
CC1(C)C=C(CNc2ccc3c(c2)Cc2cc(Br)ccc2-3)CC(C)(C)N1[O]	–	Active	26	Active	Active	–	–
CN1C(C)(C)C=C(CNc2ccc3c(c2)Cc2cc(Br)ccc2-3)C1(C)C	100	inactive	29	Active	Active	–	–
CC1(C)C=C(CNc2ccc3c(c2)Cc2cc(Br)ccc2-3)C(C)(C)N1[O]	73	inactive	28	Active	Active	–	–

Reference: ChEMBL document CHEMBL1759856, “Synthesis and study of 2-amino-7-bromofluorenes modified with nitroxides and their precursors as dual anti-amyloid and antioxidant active compounds” (Eur J Med Chem, 2011)
